This note sets out measurements from ChEMBL document CHEMBL4033714, “Discovery of BI 135585, an in vivo efficacious oxazinanone-based 11β hydroxysteroid dehydrogenase type 1 inhibitor” (Bioorg Med Chem, 2017).

The nature of data set [1]: Aqueous solubility of the compound. In kind it is physicochemical. The method in brief:
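Solubility measured in water, with each compound tested as amorphous material.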

Data set [2] in a line: Partition coefficient, log P of the compound. In kind it is physicochemical. The note with it: octanol/water.
The nature of data set [3]: Half life in rat liver microsomes. Type of data set: ADME, microsome.
The target in data set [4] is Cytochrome P450 3A4 (Homo sapiens, UniProt P08684). The data set can be described thus: (§1) Inhibition of recombinant CYP3A4 (unknown origin). In kind it is ADME.
Cytochrome P450 3A4, sequence (P08684 whole entry): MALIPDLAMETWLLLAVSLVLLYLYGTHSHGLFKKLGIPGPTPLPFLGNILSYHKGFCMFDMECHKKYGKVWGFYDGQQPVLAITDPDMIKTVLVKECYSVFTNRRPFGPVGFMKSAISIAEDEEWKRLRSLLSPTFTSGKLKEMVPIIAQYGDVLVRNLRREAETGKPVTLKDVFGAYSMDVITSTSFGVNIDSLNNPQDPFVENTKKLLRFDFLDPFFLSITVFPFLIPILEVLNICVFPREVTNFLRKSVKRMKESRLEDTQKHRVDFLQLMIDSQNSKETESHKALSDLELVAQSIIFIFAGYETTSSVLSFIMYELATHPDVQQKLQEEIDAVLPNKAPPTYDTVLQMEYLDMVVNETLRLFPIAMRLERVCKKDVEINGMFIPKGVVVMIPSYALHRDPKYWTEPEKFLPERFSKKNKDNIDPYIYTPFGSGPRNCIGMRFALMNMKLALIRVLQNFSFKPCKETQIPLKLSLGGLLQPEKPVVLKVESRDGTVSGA
The target in data set [5] is Cytochrome P450 2D6 (Homo sapiens, UniProt P10635). The data set can be described thus: Inhibition of CYP2D6 (unknown origin). Type of data set: ADME.
Cytochrome P450 2D6, sequence (P10635 whole entry): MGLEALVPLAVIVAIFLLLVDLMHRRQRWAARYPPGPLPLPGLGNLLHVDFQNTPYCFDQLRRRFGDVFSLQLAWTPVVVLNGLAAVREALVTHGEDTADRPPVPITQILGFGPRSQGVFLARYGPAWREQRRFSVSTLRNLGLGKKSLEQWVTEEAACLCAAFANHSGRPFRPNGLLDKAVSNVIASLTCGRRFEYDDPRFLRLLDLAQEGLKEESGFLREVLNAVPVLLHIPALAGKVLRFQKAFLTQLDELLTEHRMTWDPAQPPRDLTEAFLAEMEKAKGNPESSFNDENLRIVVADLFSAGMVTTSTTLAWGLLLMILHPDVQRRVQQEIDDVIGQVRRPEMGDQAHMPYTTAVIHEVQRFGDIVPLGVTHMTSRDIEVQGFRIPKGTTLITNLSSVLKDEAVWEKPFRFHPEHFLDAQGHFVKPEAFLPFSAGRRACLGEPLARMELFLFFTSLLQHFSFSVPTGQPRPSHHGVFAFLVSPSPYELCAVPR
Data set [6] is described as follows: Half life in human liver microsomes. Type of data set: ADME, microsome.
The target in data set [7] is Cytochrome P450 2C9 (Homo sapiens, UniProt P11712). The data set can be described thus: (§2) Inhibition of CYP2C9 (unknown origin). In kind it is ADME.
Cytochrome P450 2C9, sequence (P11712 whole entry): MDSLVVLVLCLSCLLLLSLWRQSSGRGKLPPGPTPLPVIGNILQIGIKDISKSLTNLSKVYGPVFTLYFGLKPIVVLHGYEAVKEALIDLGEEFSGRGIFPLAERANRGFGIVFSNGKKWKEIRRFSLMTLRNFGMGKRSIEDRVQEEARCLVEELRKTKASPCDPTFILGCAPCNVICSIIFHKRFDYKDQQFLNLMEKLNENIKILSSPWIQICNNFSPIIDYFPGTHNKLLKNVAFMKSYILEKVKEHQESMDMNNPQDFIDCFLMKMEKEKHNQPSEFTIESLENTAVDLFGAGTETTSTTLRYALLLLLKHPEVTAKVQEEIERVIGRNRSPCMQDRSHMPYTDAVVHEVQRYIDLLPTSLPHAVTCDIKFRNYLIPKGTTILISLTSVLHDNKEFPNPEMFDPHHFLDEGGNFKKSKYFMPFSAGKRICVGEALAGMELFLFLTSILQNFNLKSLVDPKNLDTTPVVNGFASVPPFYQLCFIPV
Data set [8] is described as follows: Half life in cynomolgus monkey liver microsomes. In kind it is ADME, Macaca fascicularis, microsome.
Data set [9] relates to Cynomolgus monkey. The data set is described as follows: Dose normalized AUC in iv dosed cynomolgus monkey. The note with it: in vivo. In kind it is ADME, organism-based, Macaca fascicularis.
Data set [10] deals with hERG (Homo sapiens, UniProt Q12809). The data set can be described thus: Inhibition of human ERG at 10 uM by patch clamp assay relative to control.
hERG, sequence (Q12809 whole entry): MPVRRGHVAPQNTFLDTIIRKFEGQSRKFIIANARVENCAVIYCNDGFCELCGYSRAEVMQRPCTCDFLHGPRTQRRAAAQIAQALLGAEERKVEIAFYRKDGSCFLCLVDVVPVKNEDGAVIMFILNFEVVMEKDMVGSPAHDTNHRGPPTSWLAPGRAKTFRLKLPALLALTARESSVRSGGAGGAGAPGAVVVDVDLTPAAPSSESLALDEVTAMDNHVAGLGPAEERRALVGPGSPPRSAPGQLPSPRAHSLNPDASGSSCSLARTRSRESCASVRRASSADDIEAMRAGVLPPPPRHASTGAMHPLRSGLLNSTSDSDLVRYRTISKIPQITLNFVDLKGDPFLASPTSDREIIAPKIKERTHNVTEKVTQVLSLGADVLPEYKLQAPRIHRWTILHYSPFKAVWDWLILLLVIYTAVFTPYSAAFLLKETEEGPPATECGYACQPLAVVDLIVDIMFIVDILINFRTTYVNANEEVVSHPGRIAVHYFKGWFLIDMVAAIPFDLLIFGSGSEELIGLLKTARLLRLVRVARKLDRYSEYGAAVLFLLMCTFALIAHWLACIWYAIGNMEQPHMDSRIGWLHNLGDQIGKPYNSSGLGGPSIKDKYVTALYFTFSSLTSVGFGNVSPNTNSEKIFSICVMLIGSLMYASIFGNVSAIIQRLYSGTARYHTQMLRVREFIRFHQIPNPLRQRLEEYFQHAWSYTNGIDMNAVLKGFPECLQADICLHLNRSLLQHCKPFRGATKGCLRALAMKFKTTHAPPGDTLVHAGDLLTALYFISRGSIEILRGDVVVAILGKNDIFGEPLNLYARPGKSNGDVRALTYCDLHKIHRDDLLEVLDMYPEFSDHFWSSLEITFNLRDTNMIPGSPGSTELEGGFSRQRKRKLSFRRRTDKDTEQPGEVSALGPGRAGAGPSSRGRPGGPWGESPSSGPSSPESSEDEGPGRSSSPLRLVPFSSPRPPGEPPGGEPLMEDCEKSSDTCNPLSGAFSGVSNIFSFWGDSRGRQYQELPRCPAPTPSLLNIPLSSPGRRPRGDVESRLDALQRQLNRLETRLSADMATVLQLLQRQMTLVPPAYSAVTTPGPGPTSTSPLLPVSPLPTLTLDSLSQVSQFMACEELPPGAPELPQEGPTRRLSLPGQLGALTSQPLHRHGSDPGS
Data set [11] in a line: Mean residence time in iv dosed cynomolgus monkey. The note with it: in vivo. Type of data set: ADME, organism-based, Macaca fascicularis.
Data set [12] can be described thus: Clearance in iv dosed cynomolgus monkey. The note with it: in vivo. In kind it is ADME, organism-based, Macaca fascicularis.
Data set [13] can be described thus: Volume of distribution at steady state in iv dosed cynomolgus monkey. Type of data set: ADME, organism-based, Macaca fascicularis. The note with it: in vivo, read-out: Vdss.
Data set [14] is described as follows: Mean residence time in po dosed cynomolgus monkey. Type of data set: ADME, organism-based, Macaca fascicularis. Particulars: in vivo.
A short description of data set [15]: Oral bioavailability in cynomolgus monkey. Type of data set: ADME, organism-based, Macaca fascicularis. The note with it: in vivo.
The target of data set [16] is CYP3A4 (Homo sapiens, UniProt P08684). The description is as §1. Particulars: recombinant CYP3A4. Type of data set: ADME.
CYP3A4, sequence (P08684 whole entry): as the sequence (P08684 whole entry) above
The target of data set [17] is CYP2C9 (Homo sapiens, UniProt P11712). The data set is described as §2. In kind it is ADME.
CYP2C9, sequence (P11712 whole entry): as the sequence (P11712 whole entry) above
Data set [18] in a line: Oral bioavailability in rat. The note with it: in vivo. Type of data set: ADME, organism-based.
Data set [19] is described as follows: Clearance in iv dosed rat. Type of data set: ADME, organism-based. Particulars: in vivo.
A short description of data set [20]: Mean residence time in iv dosed rat. In kind it is ADME, organism-based. The note with it: in vivo.
Data set [21] concerns the target Voltage-gated inwardly rectifying potassium channel KCNH2 (Homo sapiens, UniProt Q12809). The data set is described as follows: Inhibition of human ERG.
Setting [22] is: aqueous medium, read-out: solubility.

Molecules are shown by their SMILES. Converted amounts (≈) assume the structure as drawn. A value given as a limit tells only on which side of the number the result lay.

Voltage-gated inwardly rectifying potassium channel KCNH2, sequence (Q12809 whole entry): as the sequence (Q12809 whole entry) above

Regarding `C[C@@H](c1ccc(-c2ccc(F)cc2F)cc1)N1CC[C@](CCO)(c2ccc(F)cc2)OC1=O`, the solubility result in data set [1] (buffer, BLD = below limit of detection) is “Bld”. Moreover, the logP in [2] was found to be 4.2.

Molecule `C[C@@H](c1ccc(Br)cc1)N1CC[C@](CC(C)(C)O)(c2ccc(F)cc2)OC1=O` came in with a half-life in data set [3] of 53 min. In addition, the IC50 in data set [4] was found to be 3.5 µM.

For the molecule `C[C@@H](c1ccc(-c2ccc3ncnn3c2)cc1)N1CC[C@](CC(C)(C)O)(c2ccccc2)OC1=O`, the IC50 was above 50 µM in [5], 10 µM in data set [4] and above 50 µM in data set [7]. Further, the half-life is above 90 min in data set [3], above 90 min in [6] and above 45 min in [8].

Consider `C[C@@H](c1ccc(-c2ccc(=O)n(C)c2)cc1)N1CC[C@](CCCO)(c2ccccc2)OC1=O`, for which, in data set [4], the IC50 was found to be 10.5 µM.

With `C[C@@H](c1ccc(-c2ccc(=O)n(C)c2)cc1)N1CC[C@](CC(C)(C)O)(c2ccccc2)OC1=O`, in data set [5], the IC50 was above 50 µM. For the same molecule, the AUC/dose in data set [9] was 1770 nM·h. Besides, the half-life in data set [3], in [6] and in data set [8] was above 90 min throughout. This molecule returned an inhibition at 10 µM in [10] below 10%. Further, the MRT in [11] was found to be 162 min; in data set [14], 288 min. In addition, the clearance in data set [12] turned out to be 11 mL/min/kg. In addition, the Vd in data set [13] was determined as 1.7 L/kg. Further, the bioavailability in [15] is 39%.

Take `C[C@@H](c1ccc(-c2ccccn2)cc1)N1CC[C@](CCCO)(c2ccccc2)OC1=O`: the IC50 in data set [4] stood at 23 µM.

As to `C[C@@H](c1ccc(-c2ccc(=O)n(C)n2)cc1)N1CC[C@](CC(C)(C)O)(c2ccccc2)OC1=O`, the IC50 in data set [5], in [4] and in [7] was above 50 µM throughout. Also, the half-life was above 90 min in data set [3], above 90 min in data set [6] and above 45 min in data set [8]. Besides, at 10 µM the inhibition in data set [10] was 50%.

Take `Cc1cnc(-c2ccc([C@H](C)N3CC[C@](CC(C)(C)O)(c4ccccc4)OC3=O)cc2)cn1`: the IC50 in [5] was above 50 µM; in data set [4] it was above 50 µM; in [7], 33 µM. In addition, the half-life is 16 min in data set [3], above 90 min in data set [6] and 38 min in [8].

On to `COc1ccc(-c2ccc([C@H](C)N3CC[C@](CCCO)(c4ccccc4)OC3=O)cc2)cn1`, for which the IC50 in data set [4] is above 30 µM.

Consider `COc1ccc(-c2ccc([C@H](C)N3CC[C@](CC(C)(C)O)(c4ccccc4)OC3=O)cc2)cn1`, for which the IC50 in [5] was above 50 µM.

Turning to `C[C@@H](c1ccc(-c2cccnc2)cc1)N1CC[C@](CCCO)(c2ccccc2)OC1=O`, the IC50 in data set [4] came to 2.1 µM.

As for `Cc1cc(-c2ccc([C@H](C)N3CC[C@](CC(C)(C)O)(c4ccccc4)OC3=O)cc2)cc(C)n1`, the IC50 in [5] and in [16] was above 50 µM in each case. Further, the half-life is above 45 min in data set [3], above 45 min in [6] and 38 min in data set [8].

On to `C[C@@H](c1ccc(Br)cc1)N1CC[C@](CC(C)(C)C#N)(c2ccc(F)cc2)OC1=O`, for which, in [3], the half-life amounted to 20.3 min.

In the case of `Cc1ccc(-c2ccc([C@H](C)N3CC[C@](CC(C)(C)O)(c4ccccc4)OC3=O)cc2)nn1`, the IC50 in data set [5], in [16] and in data set [17] was above 50 µM throughout. Besides, in data set [9], the AUC/dose is 3330 nM·h. The half-life in data set [3] was above 45 min; in data set [6], above 90 min; in data set [8] it was above 45 min. In [10], this molecule displayed an inhibition at 10 µM below 10%. Moreover, the MRT came to 288 min in data set [11] and 318 min in data set [14]. In data set [12], this molecule came in with a clearance of 5.2 mL/min/kg. For the same molecule, the Vd in data set [13] came to 1.5 L/kg. The molecule further displayed a bioavailability in [15] of 70%.

In turn, `C[C@@H](c1ccc(OC(F)(F)F)cc1)N1CC[C@](CCC(N)=O)(c2ccc(F)cc2)OC1=O` gave a half-life in [3] above 60 min.

On to `Cc1cc(-c2ccc([C@H](C)N3CC[C@](CCCO)(c4ccccc4)OC3=O)cc2)cc(C)n1`, for which, in data set [3], the half-life was 13 min. The IC50 in [4] is above 30 µM.

In the case of `C[C@@H](c1ccc(-c2cncc(F)c2)cc1)N1CC[C@](CCCO)(c2ccccc2)OC1=O`, in data set [4], the IC50 stood at 11 µM.

Consider `Cc1ccc([C@H](C)N2CC[C@](CCC(N)=O)(c3ccc(F)cc3)OC2=O)cc1`, for which the half-life in data set [3] came out at 7.1 min.

In the case of `C[C@@H](c1ccc(-c2ccc(C(N)=O)cn2)cc1)N1CC[C@](CC(C)(C)O)(c2ccccc2)OC1=O`, the IC50 in data set [5], in data set [16] and in data set [17] was above 50 µM each time. The molecule also showed a bioavailability in data set [18] of 15%. In addition, the half-life in [3] is above 45 min; in data set [6] it was above 90 min; in data set [8], above 45 min.

In data set [18], `C[C@@H](c1ccc(OC(F)F)cc1)N1CC[C@](CCC(N)=O)(c2ccccc2)OC1=O` registered a bioavailability of 51%. In data set [19], this molecule gave a clearance of 91 mL/min/kg. The MRT in [20] was found to be 33 min. Also, the half-life in data set [3] is 50.6 min; in data set [6] it was above 90 min. The half-maximal inhibitory concentration (IC50) in data set [4] was above 30 µM. In data set [1] (setting [22]), the solubility was 1500 µg/mL (≈ 3580 µM).

In turn, `C[C@@H](c1ccc(OC(F)F)cc1)N1CC[C@](CC(C)(C)O)(c2ccc(F)cc2)OC1=O` gave a half-life in data set [3] above 60 min. For the same molecule, the IC50 in data set [4] was 6.6 µM.

In [5], `C[C@@H](c1ccc(-c2ccc(C#N)cn2)cc1)N1CC[C@](CC(C)(C)O)(c2ccccc2)OC1=O` came in with an IC50 above 50 µM. For the same molecule, the half-life in data set [3], in data set [6] and in data set [8] was above 90 min in each case.

Molecule `C[C@@H](c1ccc(Br)cc1)N1CC[C@](CCCNS(C)(=O)=O)(c2ccc(F)cc2)OC1=O` yielded a half-life in data set [3] of 11.4 min.

`C[C@@H](c1ccc(-c2ccc(F)cn2)cc1)N1CC[C@](CC(C)(C)O)(c2ccccc2)OC1=O`: the IC50 in [5] was above 50 µM. Besides, the half-life in data set [3], in data set [6] and in data set [8] was above 45 min each time.

`C[C@@H](c1ccc(Br)cc1)N1CC[C@](CCC(N)=O)(c2ccc(F)cc2)OC1=O` yielded a bioavailability in [18] of 42%. The same molecule registered a clearance in data set [19] of 49 mL/min/kg. This molecule also had an MRT in [20] of 72 min. The results for the half-life in [3] and in data set [6] were 36.1 min and above 90 min, respectively. Moreover, the IC50 in data set [4] is above 30 µM; in [21], 6.3 µM. The solubility in data set [1] (setting [22]) was found to be 300 µg/mL (≈ 668 µM).

Consider `COc1ccc([C@H](C)N2CC[C@](CCC(N)=O)(c3ccc(F)cc3)OC2=O)cc1`, for which, in data set [3], the half-life is 9 min.

Molecule `C[C@@H](c1ccc(OC(F)F)cc1)N1CC[C@](CCC(N)=O)(c2ccc(F)cc2)OC1=O` returned a bioavailability in data set [18] of 77%. This molecule yielded a clearance in [19] of 67 mL/min/kg. In [20], this molecule yielded an MRT of 50.4 min. Besides, the half-life was above 60 min in data set [3] and above 90 min in data set [6]. Further, the results for the IC50 in data set [4] and in data set [21] were 27 µM and 5.3 µM, respectively. The solubility in data set [1] (setting [22]) was 460 µg/mL (≈ 1050 µM).

Regarding `C[C@@H](c1ccc(-c2ccncc2)cc1)N1CC[C@](CCCO)(c2ccccc2)OC1=O`, the IC50 in data set [4] stood at 1.8 µM.

`C[C@@H](c1ccc(Br)cc1)N1CC[C@](CCO)(c2ccc(F)cc2)OC1=O`: the half-life in data set [3] turned out to be 25 min. The IC50 in data set [4] was above 30 µM.

With `C[C@@H](c1ccc(OC(F)F)cc1)N1CC[C@](CC(C)(C)O)(c2ccccc2)OC1=O`, the bioavailability in data set [18] was 57%. In addition, the clearance in data set [19] amounted to 23 mL/min/kg. This molecule also gave an MRT in data set [20] of 50.4 min. Besides, the values for the half-life in data set [3] and in [6] were above 60 min and above 90 min, respectively. For the same molecule, the IC50 in data set [4] was 10 µM. Moreover, in data set [1] (setting [22]), the solubility amounted to 260 µg/mL (≈ 620 µM).

For the molecule `Cc1ncc(-c2ccc([C@H](C)N3CC[C@](CC(C)(C)O)(c4ccccc4)OC3=O)cc2)cn1`, the IC50 in data set [5], in data set [16] and in data set [17] was above 50 µM throughout. In [9], this molecule showed an AUC/dose of 2070 nM·h. Moreover, the half-life in [3], in data set [6] and in data set [8] was above 90 min throughout. For the same molecule, at 10 µM the inhibition in data set [10] was 12%. Also, the MRT was determined as 210 min in [11] and 288 min in data set [14]. Also, the clearance in data set [12] came to 8.1 mL/min/kg. In addition, the Vd in data set [13] was 1.7 L/kg. Moreover, the bioavailability in data set [15] was determined as 96%.
